From ChEMBL document CHEMBL1772980, “Synthesis and evaluation of new furanyl and thiophenyl azoles as antileishmanial agents” (Eur J Med Chem, 2011)
Calls of active or inactive are those of the source. The rule behind the calls is not given here.

Assays:
[1] = Selectivity index, ratio of CC50 for mouse J774A.1 cells to IC50 for Leishmania donovani MHOM/IN/80/Dd8 amastigotes; format: functional
Leishmania donovani [2] = experiment: Antiamastigote activity against Leishmania donovani MHOM/IN/80/Dd8 amastigotes infected in mouse macrophage after 72 hrs by luciferase reporter gene assay; format: functional, organism-based; settings: MHOM/IN/80/Dd8, 72 h
Outline: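 Mouse J-774A.1 macrophages were seeded at 4 × 10⁴ cells/well in RPMI-1640 with 10% foetal calf serum, 37 °C, CO₂, for 24 h. They were then infected with stationary-phase luciferase-expressing promastigotes at 4 × 10⁵/well. Compounds were added in dilutions starting from 40 and incubated 72 h at 37 °C. Medium was replaced by PBS plus Steady Glo, luminescence read as RLU, and IC50 fitted by four-parameter Hill regression.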

Leishmania donovani [3] = experiment: Antipromastigote activity against Leishmania donovani MHOM/IN/80/Dd8 promastigotes assessed as luciferase activity of viable cells at 20 uM after 72 hrs by luminometry; format: functional; settings: MHOM/IN/80/Dd8, 72 h
Outline: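 Late-log luciferase-transfected promastigotes were seeded at 5 × 10⁵ per well in medium 199 with parallel DMSO dilutions as controls. After incubation, a suspension aliquot was mixed 1:1 with Steady Glo reagent and luminescence read as RLU. Percentage inhibition = (N − n) × 100/N, where N is mean control RLU and n is mean treated RLU.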

[4] = Cytotoxicity against mouse J774A1 cells assessed as cell viability after 72 hrs by MTT assay; format: cell-based, J774.A1
Leishmania donovani [5] = experiment: Antiamastigote activity against Leishmania donovani MHOM/IN/80/Dd8 amastigotes infected in mouse macrophage at 40 uM after 72 hrs by luciferase reporter gene assay; format: functional, organism-based

IC50 (Leishmania donovani [2]) | inhibition (Leishmania donovani [5]) | Compound | Selectivity Index [1] | inhibition at 20 µM (Leishmania donovani [3]) | CC50 at 72 h [4]
7.35 µM |  | Fc1ccc(F)c(COC(CCn2ccnc2)c2cccs2)c1 (centres undefined) | 2.05 | 86.8% | 15.1 µM
3.04 µM |  | Clc1cccc(COC(CCn2ccnc2)c2ccco2)c1 (centres undefined) | 19.8 | 100% | 60.2 µM
4.2 µM |  | Fc1ccc(COC(CCn2ccnc2)c2ccco2)c(F)c1 (centres undefined) | 6.86 | 95.5% | 28.8 µM
7.36 µM |  | Clc1cccc(COC(CCn2cncn2)c2ccco2)c1 (centres undefined) | 3.17 | 97.5% | 18.6 µM
5.26 µM |  | Clc1ccc(COC(CCn2ccnc2)c2cccs2)c(Cl)c1 (centres undefined) | 5.65 | 87.8% | 29.7 µM
 | inactive | Clc1ccc(Cl)c(COC(CCn2cncn2)c2cccs2)c1 (centres undefined) |  | 97.3% | 
 | inactive | Clc1ccc(COC(CCn2cncn2)c2ccco2)c(Cl)c1 (centres undefined) |  | 97.8% | 
7.81 µM |  | Fc1ccc(COC(CCn2ccnc2)c2cccs2)c(F)c1 (centres undefined) | 4.4 | 90.6% | 34.4 µM
5.15 µM |  | Clc1ccc(COC(CCn2ccnc2)c2ccco2)c(Cl)c1 (centres undefined) | 10.9 | 91.8% | 56.2 µM
6 µM |  | Clc1ccc(COC(Cn2ccnc2)c2ccc(Cl)cc2Cl)c(Cl)c1 (centres undefined) [MICONAZOLE] | 1.66 | 100% | 9.93 µM
8.04 µM |  | Clc1cccc(COC(CCn2cncn2)c2cccs2)c1 (centres undefined) | 1.93 | 80.6% | 15.6 µM
4.03 µM |  | Clc1ccc(Cl)c(COC(CCn2ccnc2)c2ccco2)c1 (centres undefined) | 7.15 | 96% | 37.6 µM
13.4 µM |  | CCCCCCCCCCCCCCCCOP(=O)([O-])OCC[N+](C)(C)C [MILTEFOSINE] | 0.24 | 99.9% | 3.23 µM
 | inactive | Fc1ccc(COC(CCn2cncn2)c2cccs2)c(F)c1 (centres undefined) |  | 92% | 
 | inactive | Fc1ccc(F)c(COC(CCn2cncn2)c2cccs2)c1 (centres undefined) |  | 94.8% | 
5.14 µM |  | Clc1cccc(COC(CCn2ccnc2)c2cccs2)c1 (centres undefined) | 8.93 | 100% | 46 µM
5.35 µM |  | Fc1ccc(F)c(COC(CCn2ccnc2)c2ccco2)c1 (centres undefined) | 5.77 | 99% | 30.9 µM
 | inactive | Fc1ccc(COC(CCn2cncn2)c2ccco2)c(F)c1 (centres undefined) |  | 90.5% | 
 | inactive | Clc1ccc(COC(CCn2cncn2)c2cccs2)c(Cl)c1 (centres undefined) |  | 97.1% | 
6.75 µM |  | Clc1ccc(Cl)c(COC(CCn2ccnc2)c2cccs2)c1 (centres undefined) | 2.66 | 85.9% | 18 µM
9.39 µM |  | Clc1ccc(Cl)c(COC(CCn2cncn2)c2ccco2)c1 (centres undefined) | 3.08 | 94.5% | 28.9 µM
 | inactive | Fc1ccc(F)c(COC(CCn2cncn2)c2ccco2)c1 (centres undefined) |  | 98.5% | 
